Test results published in the RNAGym collection of RNA variant scans (doi:10.1126/science.aae0568).
This sample holds only a part of the variants without activity.

B1: tRNA (parent)
chain: GUUCCGUUGGCGUAAUGGUAACGCGUCUCCCUCCUAAGGAGAAGACUGCGGGUUCGAGUCCCGUACGGAACG

Variants of: B1
Test: yeast fitness relative to wild type (ratio to wild type); higher = fitter; tRNA-Arg(CCU), competitive growth, 37 C, YPD
Outline: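 Start and end populations of a pooled competition were compared by 100-nucleotide paired-end sequencing of gene amplicons. The Saccharomyces cerevisiae strains carried tRNA-Arg(CCU) gene variants at the native genomic locus, synthesised with a 3% per-site mutation rate at 69 sites, and competed in YPD at 37°C for 24 hours in six parallel replicates. Darwinian fitness relative to wild type was based on the change in genotype frequencies. Genotypes required ≥ 100 starting reads, and estimates < 0.5 were set to 0.5.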
In the case of GUUCCGUUGGCGUAAUGGUAACGCGUCUCCAUCCUUAGGAGAAGACUGCGGGAUCGAGUCCCGUACGGAACG, the yeast fitness is reported as ≤ 0.5. For GUUCCGUUGGCGUAAUGGUAACGCGUCUCUCUCCUAAGGAGAAGACUCCGGGUUCGAGUCCCGUGCGGAACG, the yeast fitness was 0.606. For GUUCCGUUGGCGUAAUGGUAACGCGUCUCUCUCCUAAAGAGAAGACUGCGGGUUCGAGUCCCGUACGCAACG, the yeast fitness was 0.574. In the case of GUUCCGUUGGCGUAAUGGUAACGCGUCUCUCUCCUAAGGAGAAAACUGCGGGUUCAAGUCCCGUACGGAACG, the yeast fitness is reported as ≤ 0.5. In the case of GUUCCGUUGGCGUAAUGGUAACGCGUCUCUCUCCUAACGAGAAGACUGCGGGUUCGAGUCCCGUGCGGAACG, the yeast fitness is reported as 0.53. In the case of GUUCCGUUGGCGUAAUGGUAACGCGUCUCCAUCCUAGGGAGAAGACUGCGGGUUUGGGUCCCGUACGGAACG, the yeast fitness is reported as 0.531. In the case of GUUCCGUUGGCGUAAUGGUAACGCGUCUCCAUCCUACGGAGAAGACCGCGGGUUCGAGUCCCGUACAGAACG, the yeast fitness is reported as ≤ 0.5. Variant GUUCCGUUGGCGUAAUGGUAACGCGUCUCCAUCCUACGGAGAAGACUGCGGGUUCGACUCCCGUACGGAACG has a yeast fitness of 0.521. Variant GUUCCGUUGGCGUAAUGGUAACGCGUCUCCAUCCUAAGGUGAAGAAUGCGGGUUCGAGUCCCGUACGGACCG has a yeast fitness of 0.626. Variant GUUCCGUUGGCGUAAUGGUAACGCGUCUCCAUCCUAAGGUGAAGAAUGCGGGUUCGAGUCCCGUACGGAACG has a yeast fitness of 0.555. With GUUCCGUUGGCGUAAUGGUAACGCGUCUCUCUCCUAAGGAGAAGACUGCGCGUUCGACUCCCGUACGGAACG the yeast fitness was ≤ 0.5. With GUUCCGUUGGCGUAAUGGUAACGCGUCUCUCUCCUAAGCAGAAGACUGCGGGUUCGAGUUCCGUACGGAACG the yeast fitness was ≤ 0.5. In the case of GUUCCGUUGGCGUAAUGGUAACGCGUCUCUCUCCUAAGGAGAAGACUGCGGGUUCGAGUCCCGUAUGGAACG, the yeast fitness is reported as 0.777. For GUUCCGUUGGCGUAAUGGUAACGCGUCUCUCGCCUAGGGAGAAGACUGCGGGUUCGAGUCCCAUACGGAACG, the yeast fitness was ≤ 0.5. Work on GUUCCGUUGGCGUAAUGGUAACGCGUCUCUCUCCUAAGGAGAAAAAUGCGGGUUCGAGUCCCGUACGGAACG yielded a yeast fitness of 0.637. Variant GUUCCGUUGGCGUAAUGGUAACGCGUCUCCAUCCUAGGGAGAAGACUGCGGGUUCGAGUCCCGUUCGGAACG has a yeast fitness of 0.629. With GUUCCGUUGGCGUAAUGGUAACGCGUCUCUCUCCUAAGGAGAAAACUCCGGGUUCGAGUCCCGUACGGAGCG the yeast fitness was ≤ 0.5. For GUUCCGUUGGCGUAAUGGUAACGCGUCUCUCUCCUAACGAGAAGACUGCGGGUUCGGGUCCCGUACGGAACG, the yeast fitness was ≤ 0.5. In the case of GUUCCGUUGGCGUAAUGGUAACGCGUCUCCAUCCUAGAGGGAAGACUGCGGGUUCGAGUCCCGUACGGAACG, the yeast fitness is reported as ≤ 0.5. With GUUCCGUUGGCGUAAUGGUAACGCGUCUCUCUCCUAAGGAGAAGACUGCGGCUUCGAGUCCCGUAGGGAACG the yeast fitness was 0.707. GUUCCGUUGGCGUAAUGGUAACGCGUCUCUCUCCUAAGGAGAAGACUCCGGGUUCGAGUCCCGUACGCAACG gave a yeast fitness of 0.636. In the case of GUUCCGUUGGCGUAAUGGUAACGCGUCUCUCUCCUAAGGAGAAGACAGCGGGUUCGAGUCCCGUAAGGAACG, the yeast fitness is reported as ≤ 0.5. In the case of GUUCCGUUGGCGUAAUGGUAACGCGUCUCUCUCCAAAGGAGAAGACUGCGGGUUCGAGUCCCCUCCGGAACG, the yeast fitness is reported as ≤ 0.5. With GUUCCGUUGGCGUAAUGGUAACGCGUCUCUCUCCAAAGGAGAAGACUGCGGGUUCGAGUCCCCUUCGGAACG the yeast fitness was ≤ 0.5. For GUUCCGUUGGCGUAAUGGUAACGCGUCUCCAUCCUAUGGAGAAGACUGCGGGUUCGAGUCCCGUACCGAACG, the yeast fitness was 0.575. For GUUCCGUUGGCGUAAUGGUAACGCGUCUCUCUCCUAAGGAGAAGACUGCGGGUUCGAGUCCCGUAGGGAGCG, the yeast fitness was ≤ 0.5. In the case of GUUCCGUUGGCGUAAUGGUAACGCGUCUCUCUCCUAAGGAGAAGACUGCGAGUUAGAGUCCCGUACGGAACG, the yeast fitness is reported as 0.686. With GUUCCGUUGGCGUAAUGGUAACGCGUCUCUCACCUAAGGAGAAGACUGCGGGUUCGUGUCCCGUACGGAACG the yeast fitness was 0.692. Work on GUUCCGUUGGCGUAAUGGUAACGCGUCUCUCUCCUAAGGAGAAGACUGCGGAUUCGAGUCCCGUACGGAACG yielded a yeast fitness of 0.785. In the case of GUUCCGUUGGCGUAAUGGUAACGCGUCUCUCUCCUAAGGAGAAGACUGCGGGUACGAGUCCCGUACGGAACG, the yeast fitness is reported as 0.561. For GUUCCGUUGGCGUAAUGGUAACGCGUCUCUCUCCUAAGGAGAAGACUGCGGGUUCGAGACCCGUACGGCACG, the yeast fitness was ≤ 0.5. In the case of GUUCCGUUGGCGUAAUGGUAACGCGUCUCUCUCCUAAGGAGAAGACUGCGGGUUCAAGUCCCGUACGGCACG, the yeast fitness is reported as 0.566. With GUUCCGUUGGCGUAAUGGUAACGCGUCUCUCUCCUAAGGAAAAGACUGCGGGUUCGAGUCCCGUACGGCACG the yeast fitness was ≤ 0.5. For GUUCCGUUGGCGUAAUGGUAACGCGUCUCCAUCCUAUGGAGAAGACUGAGGGUUCGAGUCCCGUACGGAACG, the yeast fitness was 0.745. With GUUCCGUUGGCGUAAUGGUAACGCGUCUCUCUCCUAAGGAGAAGACUGCGGGUUCGAGUCCCGUACGCAACG the yeast fitness was 0.813. For GUUCCGUUGGCGUAAUGGUAACGCGUCUCUCUCCUAAGGAGAAGACUGCCGGUUCGAGUCCCGUACGGAACG, the yeast fitness was 0.69. GUUCCGUUGGCGUAAUGGUAACGCGUCUCCAUCCUAAGGUGGAGACUGCGGGUUCGAGUCCCGUACGGAACG showed a yeast fitness of 0.606. In the case of GUUCCGUUGGCGUAAUGGUAACGCGUCUCCAUCCUACGGAGAAGACUGCGGGUUCGAGUCCCGUACGGAACG, the yeast fitness is reported as 0.665. GUUCCGUUGGCGUAAUGGUAACGCGUCUCCAUCCUAGGGAGAAGACUGCGGGUUCGAGUCCCGUACGGAACG showed a yeast fitness of 0.672. For GUUCCGUUGGCGUAAUGGUAACGCGUCUCUCUCCAAAGGAGAAGACUGCGGGUUCGAGUCCAGUACGGAACG, the yeast fitness was ≤ 0.5. In the case of GUUCCGUUGGCGUAAUGGUAACGCGUCUCUCACCUUUGGAGAAGACUGCGGGUUCGAGUCCCGUACGGAACG, the yeast fitness is reported as ≤ 0.5. For GUUCCGUUGGCGUAAUGGUAACGCGUCUCUCUCCUAAGGAGAAGACUGCGGGUACGAGUCCCGUACGCAACG, the yeast fitness was ≤ 0.5. Variant GUUCCGUUGGCGUAAUGGUAACGCGUCUCCAUCCUAAGGCGAAGACUGCGGAUUCGAGUCACGUACGGAACG has a yeast fitness of 0.528. For GUUCCGUUGGCGUAAUGGUAACGCGUCUCUCUCCUAAGGAGAAGACUGCGAGUUCGAGUCCCGUAUGGACCG, the yeast fitness was ≤ 0.5. For GUUCCGUUGGCGUAAUGGUAACGCGUCUCCAUCCUAAGGGGACAACUGCGGGUUCGAGUCCCGUACGGAACG, the yeast fitness was ≤ 0.5. Work on GUUCCGUUGGCGUAAUGGUAACGCGUCUCUCUCCUAAGGAGAAAACUGCGGGUUCGAGUCCCGUCCGGAACG yielded a yeast fitness of 0.553. Work on GUUCCGUUGGCGUAAUGGUAACGCGUCUCUCUCCUAAGGAGAAGACGGCGGGUUCGAGUCCCGUACGGAACG yielded a yeast fitness of 0.588. In the case of GUUCCGUUGGCGUAAUGGUAACGCGUCUCUCUCCUAAGGAGAAGACAGCGGGUUCGAGUCCCGUACGGAACG, the yeast fitness is reported as 0.695. In the case of GUUCCGUUGGCGUAAUGGUAACGCGUCUCUCUCCUAAGGAGAAGACUGCGGGGUCGAGUCCCGUACGGUACG, the yeast fitness is reported as ≤ 0.5. GUUCCGUUGGCGUAAUGGUAACGCGUCUCUCUCCUAAGGAGAAGACUGCGCGUUCGAGUCACGUACGGAACG showed a yeast fitness of 0.635. Work on GUUCCGUUGGCGUAAUGGUAACGCGUCUCUCUCCUAAGGAGAAGACUGCGGGUUCGAGUCCCCUACGGUACG yielded a yeast fitness of 0.527. For GUUCCGUUGGCGUAAUGGUAACGCGUCUCUCACCUUUGGAGAAGACUGCGGGUUCGAGUCCUGUACGGUACG, the yeast fitness was ≤ 0.5. For GUUCCGUUGGCGUAAUGGUAACGCGUCUCCAUCCUAAGGGGAGGACUGCGGCUUCGAGGCCCGUACGGAACG, the yeast fitness was ≤ 0.5. In the case of GUUCCGUUGGCGUAAUGGUAACGCGUCUCUCUCCUAAGGAGAAGACUACGGGUUCGAGUCCCGUACAGAACG, the yeast fitness is reported as ≤ 0.5. With GUUCCGUUGGCGUAAUGGUAACGCGUCUCUCUCCUAAGGAGAAGACUGCGGGUUCGAGUCCCGUAUGGUACG the yeast fitness was 0.602. With GUUCCGUUGGCGUAAUGGUAACGCGUCUCUCUCCUAAGGAGAAGACUGCGGGUUCGAAUCGCGUACGCAUCG the yeast fitness was ≤ 0.5. Work on GUUCCGUUGGCGUAAUGGUAACGCGUCUCUCUCCUAAGGAGAAGACUGCGGGUUCGAAUCCCGUACGGAACG yielded a yeast fitness of 0.919. In the case of GUUCCGUUGGCGUAAUGGUAACGCGUCUCUCUCCUAAGGAGAAGACUGCGGGUUCGACUCCCGUACGGAACG, the yeast fitness is reported as 0.822. In the case of GUUCCGUUGGCGUAAUGGUAACGCGUCUCUCUCCUAACGAGAAGACUGCGGGUUGGAGUCUCGUACGGAACG, the yeast fitness is reported as ≤ 0.5. For GUUCCGUUGGCGUAAUGGUAACGCGUCUCUCUCCUAAGGAGAAGACUGCAGGUUCGAGUCGCGUACGGAACG, the yeast fitness was ≤ 0.5. With GUUCCGUUGGCGUAAUGGUAACGCGUCUCUCUCCUAAGAAGAAGACUGCGGGUUCGAGUGCCGUACGGAACG the yeast fitness was 0.57. GUUCCGUUGGCGUAAUGGUAACGCGUCUCUCUCCUAAGGAGAAGACUGCGGGUACGAGUCCCAUACGGAACG showed a yeast fitness of 0.704. With GUUCCGUUGGCGUAAUGGUAACGCGUCUCUCUCCUAAGGAGAAGACUGCCGGUUCGAGUCGCGUACGGAACG the yeast fitness was ≤ 0.5. Variant GUUCCGUUGGCGUAAUGGUAACGCGUCUCUCUCCUAAGGAGAAGACUGCGGGAUCGAGUCCCGUACGGAACG has a yeast fitness of 0.672. In the case of GUUCCGUUGGCGUAAUGGUAACGCGUCUCUCUCCUAAGGAGAAGACUGCGGGGUCGAGUCCCGUACGGAACG, the yeast fitness is reported as 0.618. In the case of GUUCCGUUGGCGUAAUGGUAACGCGUCUCUCUCCUAAGAGGAAGACUGCGGGUUCGAGUCCCGUACAGAACG, the yeast fitness is reported as ≤ 0.5. GUUCCGUUGGCGUAAUGGUAACGCGUCUCUCUCCUAAGGAGAAGACUACGGGUUCGAGUCCCGUACGGAACG gave a yeast fitness of 0.861. With GUUCCGUUGGCGUAAUGGUAACGCGUCUCUCUCCUAACGAGAAGACUGCGGGUUCGAGUCCCGCGCGGAACG the yeast fitness was ≤ 0.5. For GUUCCGUUGGCGUAAUGGUAACGCGUCUCUCUCCUAAGGAGAAGACCGCGGGUUCGAGUCCCGUAUGGAACG, the yeast fitness was 0.577. For GUUCCGUUGGCGUAAUGGUAACGCGUCUCUCUCCUAAGGAGAAGACAGCGGGUUCGAGUCCCGUACCGAUCG, the yeast fitness was ≤ 0.5. GUUCCGUUGGCGUAAUGGUAACGCGUCUCUCUCCUAAGGAGAAGACUGCGGGUUCGAGGCCCGUACGGAACG showed a yeast fitness of 0.898. For GUUCCGUUGGCGUAAUGGUAACGCGUCUCCAUCCUCAGGAGAAGACUGCGGGUUCGAGUCCCGUACGGAACG, the yeast fitness was 0.558. Variant GUUCCGUUGGCGUAAUGGUAACGCGUCUCUCUCCUAAGGAGAACACUGCGGGUUCGAGUCCCGUACGGAACG has a yeast fitness of 0.662. In the case of GUUCCGUUGGCGUAAUGGUAACGCGUCUCUCUCCUAAGCAGAAGACUGCGGGUUCGAGUCCCGUACGGAACG, the yeast fitness is reported as 0.682. In the case of GUUCCGUUGGCGUAAUGGUAACGCGUCUCUCUCCUAAGAAGAAGACUGCGGGUUCGAGUCCUGUACGCAACG, the yeast fitness is reported as 0.571.
